Experimental data of several laboratories.
Protocols differ between the studies behind these lines.
SIGMAR1: Sigma non-opioid intracellular receptor 1 (SIGMAR1, Homo sapiens, UniProt Q99720)
Nectin-4: Nectin-4 (Homo sapiens, UniProt Q96NY8)
PFF0160c E182D: Dihydroorotate dehydrogenase (quinone), mitochondrial (PFF0160c, Plasmodium falciparum, UniProt Q08210, E182D)
PFF0160c: Dihydroorotate dehydrogenase (quinone), mitochondrial (PFF0160c, Plasmodium falciparum, UniProt Q08210)

Cc1nccn1CC1CCc2c(c3ccccc3n2C)C1=O (stereo not drawn)  Ki (SIGMAR1; ligand displacement; radioligand): 6510 nM
CCCC[C@@H]1NC(=O)[C@H](Cc2ccc(O)cc2)NC(=O)[C@@H]2CCCN2C(=O)[C@H](CCC(=O)O)NC(=O)[C@H](C)NC(=O)[C@H](Cc2ccccc2)NC(=O)[C@@H]2CSCCC(=O)N3CN(CN(C3)C(=O)CCSC[C@H](NC(C)=O)C(=O)N[C@@H](CC(C)(C)C)C(=O)N3CCC[C@H]3C(=O)N[C@@H](CCC(=O)O)C(=O)N[C@H](CCCCNC(=O)CCc3cn(CCOCCOCCOCCOCCOCCC(=O)N[C@H]4CSCCC(=O)N5CN6CN(C5)C(=O)CCSC[C@H](NC(=O)[C@@H](CC(=O)O)NC(=O)[C@H](Cc5cccc7ccccc57)NC(=O)[C@@H]5CCCN5C4=O)C(=O)N[C@@H](CCSC)C(=O)N[C@@H](CCCCNC(=N)N)C(=O)N[C@@H](CC(=O)O)C(=O)N[C@@H](Cc4c[nH]c5ccccc45)C(=O)N[C@@H](CO)C(=O)N[C@@H]([C@@H](C)O)C(=O)N4CCC[C@H]4C(=O)N4C[C@H](O)C[C@H]4C(=O)N[C@@H](Cc4c[nH]c5ccccc45)C(=O)N[C@H](C(N)=O)CSCCC6=O)nn3)C(=O)N3CCC[C@H]3C(=O)N[C@@H](Cc3ccc(O)cc3)C(=O)N2)C(=O)CCSC[C@@H](C(N)=O)NC1=O  Kd (Nectin-4; binding; SPR): 2.5 nM
COc1cc(Nc2ccnc3cc(-c4ccncc4)ccc23)cc(OC)c1OC  IC50 (PFF0160c E182D; enzyme activity; inhibitor; absorbance): 1510 nM
Cc1c2ccncc2c(C)c2c1[nH]c1ccccc12  Ki (SIGMAR1; ligand displacement; radioligand): > 10000 nM
O=S(=O)(O)c1nc2ccccc2[nH]1  IC50 (racE (Bacillus subtilis, UniProt P94556); enzyme activity; inhibitor; absorbance): 128000 nM
CCCC[C@@H]1NC(=O)[C@H](Cc2ccc(O)cc2)NC(=O)[C@@H]2CCCN2C(=O)[C@H](CC(=O)O)NC(=O)[C@H](C)NC(=O)[C@H](Cc2ccccc2)NC(=O)[C@@H]2CSCCC(=O)N3CN(CN(C3)C(=O)CCSC[C@@H](C(=O)N[C@@H](CNC(=O)CCOCCOCCOCCOCCOCCn3cc(CCC(=O)N[C@H]4CSCCC(=O)N5CN6CN(C5)C(=O)CCSC[C@H](NC(=O)[C@@H](CC(=O)O)NC(=O)[C@H](Cc5cccc7ccccc57)NC(=O)[C@@H]5CCCN5C4=O)C(=O)N[C@@H](CCSC)C(=O)N[C@@H](CCCCNC(=N)N)C(=O)N[C@@H](CC(=O)O)C(=O)N[C@@H](Cc4c[nH]c5ccccc45)C(=O)N[C@@H](CO)C(=O)N[C@@H]([C@@H](C)O)C(=O)N4CCC[C@H]4C(=O)N4C[C@H](O)C[C@H]4C(=O)N[C@@H](Cc4c[nH]c5ccccc45)C(=O)N[C@H](C(N)=O)CSCCC6=O)nn3)C(N)=O)NC1=O)C(=O)CCSC[C@H](NC(C)=O)C(=O)N[C@@H](CC(C)(C)C)C(=O)N1CCC[C@H]1C(=O)N[C@@H](CCC(=O)O)C(=O)N[C@H](C)C(=O)N1CCC[C@H]1C(=O)N[C@@H](Cc1ccc(O)cc1)C(=O)N2  Kd (Nectin-4; binding; SPR): 1.1 nM
Oc1cc(NC[C@H]2CCC[C@@H]2NCc2cc(Br)cc(Br)c2)nc2ccccc12  IC50 (PFF0160c E182D; enzyme activity; inhibitor; absorbance): > 10000 nM
CN1CCN(C2=Nc3cc(Cl)ccc3Nc3ccccc32)CC1  Ki (SIGMAR1; ligand displacement; radioligand): > 10000 nM
CCCCOc1ccccc1C(=O)NCc1csc(-c2ccccc2)n1  IC50 (PFF0160c; enzyme activity; inhibitor; absorbance): 421 nM
N[C@@H](C[C@]1(C(=O)O)C[C@H]2OC[C@@H](O)[C@@H](O)[C@H]2O1)C(=O)O  Ki (Glutamate receptor ionotropic, kainate 2 (Grik2, Rattus norvegicus, UniProt P42260, A518T/Y443F); ligand displacement; radioligand): 972 nM
COCC(C)n1c(SCC(=O)Nc2cc(C(F)(F)F)ccc2Cl)nc2ccccc2c1=O (stereo not drawn)  IC50 (PFF0160c; enzyme activity; inhibitor; absorbance): 626 nM
CCCC[C@@H]1NC(=O)[C@H](Cc2ccc(O)cc2)NC(=O)[C@@H]2CCCN2C(=O)[C@H](CC(N)=O)NC(=O)[C@H](C)NC(=O)[C@H](Cc2ccccc2)NC(=O)[C@@H]2CSCCC(=O)N3CN(CN(C3)C(=O)CCSC[C@H](NC(C)=O)C(=O)N[C@@H](CC(C)(C)C)C(=O)N3CCC[C@H]3C(=O)N[C@@H](CCC(=O)O)C(=O)N[C@H](CCCCNC(=O)CCc3cn(CCOCCOCCOCCN(CCOCCOCCOCCC(=O)N[C@H]4CSCCC(=O)N5CN6CN(C5)C(=O)CCSC[C@H](NC(=O)[C@@H](CC(=O)O)NC(=O)[C@H](Cc5cccc7ccccc57)NC(=O)[C@@H]5CCCN5C4=O)C(=O)N[C@@H](CCSC)C(=O)N[C@@H](CCCCNC(=N)N)C(=O)N[C@@H](CC(=O)O)C(=O)N[C@@H](Cc4c[nH]c5ccccc45)C(=O)N[C@@H](CO)C(=O)N[C@@H]([C@@H](C)O)C(=O)N4CCC[C@H]4C(=O)N4C[C@H](O)C[C@H]4C(=O)N[C@@H](Cc4c[nH]c5ccccc45)C(=O)N[C@H](C(N)=O)CSCCC6=O)CCOCCOCCOCCn4cc(CCC(=O)NCCCC[C@H]5NC(=O)[C@H](CCC(=O)O)NC(=O)[C@@H]6CCCN6C(=O)[C@H](CC(C)(C)C)NC(=O)[C@@H](NC(C)=O)CSCCC(=O)N6CN7CN(C6)C(=O)CCSC[C@H](NC(=O)[C@H](Cc6ccc(O)cc6)NC(=O)[C@@H]6CCCN6C5=O)C(=O)N[C@@H](Cc5ccccc5)C(=O)N[C@@H](C)C(=O)N[C@@H](CC(N)=O)C(=O)N5CCC[C@H]5C(=O)N[C@@H](Cc5ccc(O)cc5)C(=O)N[C@@H](CCCC)C(=O)N[C@H](C(N)=O)CSCCC7=O)nn4)nn3)C(=O)N3CCC[C@H]3C(=O)N[C@@H](Cc3ccc(O)cc3)C(=O)N2)C(=O)CCSC[C@@H](C(N)=O)NC1=O  Kd (Nectin-4; binding; SPR): 1.9 nM
CN(C)CC[C@@H](c1ccc(Cl)cc1)c1ccccn1  Ki (SIGMAR1; ligand displacement; radioligand): 1990 nM
CCCC[C@@H]1NC(=O)[C@H](Cc2ccc(O)cc2)NC(=O)[C@@H]2CCCN2C(=O)[C@H](CC(=O)O)NC(=O)[C@H](C)NC(=O)[C@H](Cc2ccccc2)NC(=O)[C@@H]2CSCCC(=O)N3CN(CN(C3)C(=O)CCSC[C@@H](C(=O)N[C@@H](C)C(N)=O)NC1=O)C(=O)CCSC[C@H](NC(=O)[C@H](C)NC(C)=O)C(=O)N[C@@H]([C@@H](C)CC)C(=O)N[C@@H](CCC(=O)O)C(=O)N[C@@H](CCC(=O)O)C(=O)N[C@H](CCCCNC(=O)CCc1cn(CCOCCOCCOCCN(CCOCCOCCOCCC(=O)N[C@H]3CSCCC(=O)N4CN5CN(C4)C(=O)CCSC[C@H](NC(=O)[C@@H](CC(=O)O)NC(=O)[C@H](Cc4cccc6ccccc46)NC(=O)[C@@H]4CCCN4C3=O)C(=O)N[C@@H](CCSC)C(=O)N[C@@H](CCCCNC(=N)N)C(=O)N[C@@H](CC(=O)O)C(=O)N[C@@H](Cc3c[nH]c4ccccc34)C(=O)N[C@@H](CO)C(=O)N[C@@H]([C@@H](C)O)C(=O)N3CCC[C@H]3C(=O)N3C[C@H](O)C[C@H]3C(=O)N[C@@H](Cc3c[nH]c4ccccc34)C(=O)N[C@H](C(N)=O)CSCCC5=O)CCOCCOCCOCCn3cc(CCC(=O)NCCCC[C@H]4NC(=O)[C@H](CCC(=O)O)NC(=O)[C@H](CCC(=O)O)NC(=O)[C@H]([C@@H](C)CC)NC(=O)[C@@H](NC(=O)[C@H](C)NC(C)=O)CSCCC(=O)N5CN6CN(C5)C(=O)CCSC[C@H](NC(=O)[C@H](Cc5ccc(O)cc5)NC(=O)[C@H](CCC(N)=O)NC4=O)C(=O)N[C@@H](Cc4ccccc4)C(=O)N[C@@H](C)C(=O)N[C@@H](CC(=O)O)C(=O)N4CCC[C@H]4C(=O)N[C@@H](Cc4ccc(O)cc4)C(=O)N[C@@H](CCCC)C(=O)N[C@H](C(=O)N[C@@H](C)C(N)=O)CSCCC6=O)nn3)nn1)C(=O)N[C@@H](CCC(N)=O)C(=O)N[C@@H](Cc1ccc(O)cc1)C(=O)N2  Kd (Nectin-4; binding; SPR): 6.8 nM
CCc1nc2nc(C)cc(Nc3cc(C)cc(C)c3)n2n1  IC50 (PFF0160c E182D; enzyme activity; inhibitor; absorbance): 8560 nM
